According to paper PMC3830715 (Biochemistry, 2013):
Each block holds one molecule with its values, some of them ahead of it.

Key:
WT PDK1 PH domain [1] = biological target: T1, WT PDK1 PH domain (Homo sapiens, UniProt O15530); format: binding
T1 sequence (O15530 459-550 limits assumed): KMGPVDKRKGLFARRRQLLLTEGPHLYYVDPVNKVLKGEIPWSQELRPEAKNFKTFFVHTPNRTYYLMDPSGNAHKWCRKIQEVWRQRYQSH

WT PDK1 PH domain [2] = biological target: T1, WT PDK1 PH domain; format: binding; remark: listed apart in the source
Procedure, shortened: (§1)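 PH domain (1 μM, from Sf9 cells) was rapidly mixed by stopped flow with plasma membrane-like SUVs (600 μM total lipid, 6 μM accessible PIP₃). Final concentrations were 0.5 μM protein and 3 μM PIP₃, at 25 °C in HEPES pH 7.4 buffer with 10 mM DTT. Trp-to-dansyl-PE FRET was monitored, and a single-exponential fit gave k_on(app). k_off was estimated from the measured K_D and k_on.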

T513E PDK1 PH domain [3] = biological target: T2, T513E PDK1 PH domain (Homo sapiens, UniProt O15530, T513E); format: binding
T2 sequence (O15530 459-550 T513E limits assumed): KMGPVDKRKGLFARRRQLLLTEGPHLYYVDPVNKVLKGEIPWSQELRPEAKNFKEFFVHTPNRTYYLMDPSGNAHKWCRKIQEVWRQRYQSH
Procedure, shortened: as §1

[4] = system: WT and T513E PDK1 PH domains; format: binding, human; settings: PC/PS/PIP3 74/24/2 supported bilayer (dioleoyl PIP3), SE n = 3
T513E PDK1 PH domain [5] = biological target: T2, T513E PDK1 PH domain; format: binding; settings: read-out: KD(IP6); free T513E PH domain in solution, 25 °C, physiological buffer
Procedure, shortened: (§2)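 Free PH domain, purified from Sf9 cells, was titrated with IP₆ in solution at 25 °C. The buffer was HEPES pH 7.4 with 140 mM KCl, 15 mM NaCl, 0.5 mM MgCl₂ and 10 mM DTT. Intrinsic Trp fluorescence was read at ex 284 nm / em 335 nm, slits 1/8 nm. K_DI came from a nonlinear least squares fit assuming homogeneous binding sites.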

WT PDK1 PH domain [6] = biological target: T1, WT PDK1 PH domain; format: binding; settings: read-out: KD(IP6); free WT PH domain in solution, 25 °C, physiological buffer
Procedure, shortened: as §2

[7] = biological target: the molecule itself; assay: single molecule TIRFM brightness analysis

Molecule: CCCCCCCCCCCCCCCC(=O)OC[C@H](COP(=O)(O)OC1[C@H](O)[C@H](OP(=O)(O)O)C(OP(=O)(O)O)[C@H](OP(=O)(O)O)[C@H]1O)OC(=O)CCCCCCCCCCCCCCC (some centres unmarked) [PIP3, 1,2-dipalmitoylphosphatidylinositol 3,4,5-trisphosphate]
- kon (app) (WT PDK1 PH domain [2]; WT PH domain 0.5 μM, 3 μM accessible PIP3, 25 °C): 1.6e+06 ± 100000 M⁻¹ s⁻¹
- koff (calc) (WT PDK1 PH domain [2]; WT PH domain, estimated from measured KD and kon): 0.3 ± 0.2 ms ^−1
- greater PIP3 membrane affinity of dimeric WT relative to monomeric T513E (WT PDK1 PH domain [1]; plasma membrane-like bilayers): 35 fold
- kon (app) (T513E PDK1 PH domain [3]; T513E PH domain 0.5 μM, 3 μM accessible PIP3, 25 °C): 2.5e+06 ± 100000 M⁻¹ s⁻¹
- koff (calc) (T513E PDK1 PH domain [3]; T513E PH domain, estimated from measured KD and kon): 18 ± 5 ms ^−1
- higher concentration of T513E PH domain needed relative to WT for same density of membrane-associated single particles (lower affinity for target PIP3 bilayer) [4]: 9.7 ± 1.9 fold

B1: human WT PDK1 PH domain, AF555-labeled (domain or fragment, UniProt O15530 409-556, looked up)
chain: GSNIEQYIHDLDSNSFELDLQFSEDEKRLLLEKQAGGNPWHQFVENNLILKMGPVDKRKGLFARRRQLLLTEGPHLYYVDPVNKVLKGEIPWSQELRPEAKNFKTFFVHTPNRTYYLMDPSGNAHKWCRKIQEVWRQRYQSHPDAAVQ
modifications: Alexa Fluor 555 on the N-terminal Sfp labeling tag (enzymatic labeling, up to ~50% labeling efficiency)
- stoichiometry N [7]: 2

Continued, values first:

- higher affinity for IP4 than for IP6 (WT PDK1 PH domain [1]; WT PH domain): 80 fold
Molecule: O=P(O)(O)OC1[C@H](O)[C@H](OP(=O)(O)O)C(OP(=O)(O)O)[C@H](OP(=O)(O)O)[C@H]1O (some centres unmarked) [IP4, inositol 1,3,4,5-tetrakis(phosphate)]

- membrane-bound protein displaced (WT PDK1 PH domain [1]; 1 mM IP6, WT PH domain on PIP3 target membranes): less than 5%
- Kd (T513E PDK1 PH domain [5]): 30 ± 11 µM
- Kd (WT PDK1 PH domain [6]): 9 ± 3 µM
Molecule: O=P(O)(O)OC1C(OP(=O)(O)O)C(OP(=O)(O)O)C(OP(=O)(O)O)C(OP(=O)(O)O)C1OP(=O)(O)O (centres unmarked) [IP6, Inositol 1,2,3,4,5,6-hexakisphosphate]
